PubChem BioAssay AID449761 (Broad Institute, 2010)
Records with an inconclusive call do not appear. The source made the active and inactive calls.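 How the source made its calls: active means compounds raising caspase signal with fitted AC50 no more than tenfold above the top tested dose; inconclusive means flat curve at 30 to 70% activity, or unusable fit; inactive means the rest.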

system: MEF WT non-primed, caspase-Glo luminescence, 3 h; assay: caspase activity of non-primed cells – cell-based, caspase-Glo luminescence, 3 h, counter-screen for Bcl2-A1 inhibitor project, dose response (AID 449761)
Outline: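 Assay system: Non-primed wild-type MEF cells; Quantity: 2500 cells per well; Doses: 100 nL compound added per well by pin transfer; Medium: RPMI-1640 plus 10% FBS; Detection: CaspaseGlo luminescence; Timing: 3 h compound at 37 °C, 1 h reagent at RT.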

Row | Compound | AC50
1 | COC(=O)[C@@]1(C)CC[C@]2(C)CC[C@@]3(C)C(=CC(=O)C4[C@@]5(C)CC[C@H](O)C(C)(C)[C@@H]5CC[C@]43C)[C@H]2C1 (stereo partly drawn) | > 35 µM (inactive)
2 | CCOc1cccc(C(=O)Nc2cccc(-c3nnc(-c4ccc(C)cc4)o3)c2)c1 | 23.6 µM
3 | O=[N+]([O-])/C=C/c1cn(Cc2ccc(Cl)cc2)c2ccccc12 | 18.4 µM
4 | CSC[C@@H]1NC(=S)N(c2ccc(C)cc2)C1=O | > 35 µM (inactive)
5 | Clc1ccccc1CN(Cc1ccccc1)c1ncnc2nc[nH]c12 | > 35 µM (inactive)
6 | CCOc1ccc(OCC(=O)N(CCC2=CCCCC2)c2c(N)n(Cc3ccccc3)c(=O)[nH]c2=O)cc1 | 26.8 µM
7 | N#C/C(=C\c1ccc(OCc2ccccc2)cc1)C(=O)Nc1nc2c(s1)CCN(Cc1ccccc1)C2 | > 35 µM (inactive)
8 | COc1cc(C(=O)Nc2cc3c(cc2N2CCCCC2)n(C)c(=O)n3C)cc(OC)c1OC | > 35 µM (inactive)
9 | CC1=NNC(=O)/C1=C\c1cn(-c2ccccc2)nc1-c1ccccc1 | 11.3 µM
10 | O=C(COc1ccc(/C=N/NC(=O)c2cc3ccccc3o2)cc1Cl)Nc1ccccc1 | 9.56 µM
11 | Cc1cccc(C)c1NC(=O)C(Cl)C(=O)c1ccccc1 (stereo not drawn) | > 35 µM (inactive)
12 | O=C(Oc1cccc(/C=N/Nc2nc(Nc3ccccc3)nc(N3CCOCC3)n2)c1)c1ccco1 | > 35 µM (inactive)
13 | N#Cc1c(C(F)(F)F)cc(-c2ccccc2)nc1SCC(=O)Nc1sc2c(c1C#N)CCC2 | > 35 µM (inactive)
14 | COc1cc(CN2CCN(c3cc(C)ccc3C)CC2)ccc1O | > 35 µM (inactive)
15 | COc1cc2cnc(-c3ccccc3)c(-c3cccc(C(F)(F)F)c3)c2cc1OC | > 35 µM (inactive)
16 | COc1cc2ncnc(NCc3ccc(F)cc3)c2cc1OC | > 35 µM (inactive)
17 | Cc1cc(NC(=O)CSc2nc3cc(Cl)ccc3c(=O)n2Cc2ccco2)no1 | > 35 µM (inactive)
18 | CCS(=O)(=O)c1ncc(Cl)c(C(=O)Nc2ccccc2OC)n1 | > 35 µM (inactive)
19 | COc1ccc(-c2cc(=O)oc3c(C)c(OC(=O)c4cccs4)ccc23)cc1 | 29.1 µM
20 | Cc1cccc(CS(=O)(=O)c2ncc(Cl)c(C(=O)Nc3nnc(C(C)C)s3)n2)c1 | > 35 µM (inactive)
21 | CCOC(=O)c1ccc(-c2ccc(/C=N/NC(=O)CN(c3cccc(C)c3)S(C)(=O)=O)o2)cc1 | 31.1 µM
22 | CC(C)c1cccc(-c2ccc3c(c2)S(=O)(=O)c2cccc(C(=O)NCc4ccccc4Cl)c2C3=O)c1 | > 35 µM (inactive)

Row | Compound | AC50
23 | C=CC(=O)Nc1ccc(CN2C(=O)N(c3c(Cl)c(OC)cc(OC)c3Cl)Cc3cnc(NCCCCN(CC)CC)nc32)cc1 | > 35 µM (inactive)
24 | CN(C)CCCN(C(=O)c1cc2cc([N+](=O)[O-])ccc2s1)c1nc2cc3c(cc2s1)OCCO3 | > 35 µM (inactive)
25 | N#CC(C#N)=C1C=CC=CN1/C(=C\c1ccccc1Cl)C(=O)c1ccccc1 | 5.01 µM
26 | Cc1ccc(NC(=S)NC(NC(=O)Cc2cccc3ccccc23)C(Cl)(Cl)Cl)cc1 (stereo not drawn) | 22.9 µM
27 | CC1CCc2c(sc3nc(C(C)(C)C)nc(N4CCN(C(=O)CCl)CC4)c23)C1 (stereo not drawn) | 13 µM
28 | Cc1ccc(NC(=O)c2ccc(N/N=C/c3cccc(O)c3)c([N+](=O)[O-])c2)cc1 | 29.8 µM
29 | Cc1ccc(C)c(S(=O)(=O)NCC(=O)Nc2sc3c(c2C(N)=O)CCC(C)C3)c1 (stereo not drawn) | > 35 µM (inactive)
30 | Cc1cccc(NC(=O)CSc2nc(C)c(CC(=O)c3ccc(Br)cc3)c(C)c2C#N)c1C | > 35 µM (inactive)
31 | C=C1CCc2c([nH]c3ccc(OCC(C)C)cc23)C1=O | 14.2 µM
32 | C#CC(=O)N(c1cc(OC)ccc1OC)C(C(=O)NC1CCCC1)c1cccs1 (stereo not drawn) | > 35 µM (inactive)
33 | O=C(Nc1ccc2oc(-c3ccccc3F)nc2c1)c1ccccc1F | > 35 µM (inactive)
34 | CCc1nnc(NC(=O)CSc2nc(-c3ccccc3)cc(-c3ccc(F)cc3)c2C#N)s1 | 32.2 µM
35 | COc1ccc(C[C@H]2NC[C@H](O)[C@H]2OC(C)=O)cc1 | > 35 µM (inactive)
36 | Cc1nn(Cc2c(Cl)cccc2Cl)c(C)c1NC(=O)c1cn(-c2ccccc2)nc1-c1ccccc1 | 16.6 µM
37 | CC(=O)Nc1ncnc2c1c(-c1ccc(Cl)cc1)nn2C(C)(C)C | > 35 µM (inactive)
38 | O=C(NC1CCCCC1)C(c1ccc(F)cc1)N(CCc1ccccc1)C(=O)CN1C(=O)c2ccccc2S1(=O)=O (stereo not drawn) | 19.6 µM
39 | COc1ccc2c(-c3cc4ccc(OCc5ccc(F)cc5)cc4oc3=O)cc(=O)oc2c1 | 23.9 µM
40 | CCc1ccccc1NC(=O)C(CC)Sc1nc2cc3c(cc2c(=O)n1Cc1ccco1)OCO3 (stereo not drawn) | > 35 µM (inactive)
41 | COC(=O)Cc1csc(/N=C/c2c(O)n(-c3cccc(C(F)(F)F)c3)c(=O)c3ccccc23)n1 | 9.26 µM
42 | COc1ccc(C2Nc3ccc4ccccc4c3-c3c2c(=O)oc2ccccc32)cc1 (stereo not drawn) | 18 µM
43 | CCOC(=O)C(C(=O)OCC)c1cc(Br)c2noc3c2c1C(=O)c1ccccc1-3 | 8.67 µM
44 | CC1(C)C[C@H](O)[C@]2(CO)[C@H](O)C[C@]3(C)C(=CCC4[C@@]5(C)CC[C@H](O)C(C)(C)C5CC[C@]43C)[C@@H]2C1 (stereo partly drawn) | > 35 µM (inactive)

Row | Compound | AC50
45 | C/C1=C\[C@@H](C)C/C=C/[C@H]2[C@@H]3O[C@]3(C)[C@@H](C)[C@H]3[C@H](Cc4c[nH]c5ccccc45)NC(=O)[C@]32C(=O)/C=C/C(=O)[C@@H]1O | 8.71 µM
46 | CCOC(=O)/C(=C\c1ccc(OC(F)F)cc1)C1=Nn2c(nnc2-c2ccc(Cl)cc2)SC1 | 4.15 µM
47 | CC(=O)OC(C)(C)/C=C/C(=O)C(C)(O)C1[C@H](O)C[C@@]2(C)C3CC=C4C(CC[C@@H](O)C4(C)C)[C@]3(CO)C(=O)C[C@]12C (stereo partly drawn) | > 35 µM (inactive)
48 | COc1cc(-c2cc(-c3ccccc3)nc(SCC(=O)Nc3nccs3)c2C#N)cc(OC)c1OC | > 35 µM (inactive)
49 | COc1ccc(OC)c(NC(=O)c2cc(-c3cc(C)ccc3O)n[nH]2)c1 | > 35 µM (inactive)
50 | O=S1(=O)CCOC[C@H](CC2CCCCC2)N1Cc1cccc(Cl)c1 | > 35 µM (inactive)
51 | CCOC(=O)/C=c1\s/c(=C\c2ccc(C(=O)OC)cc2)c(=O)n1CC(=O)Nc1ccccc1 | > 35 µM (inactive)
52 | COc1ccc(N(C(=O)CCl)C(C(=O)NCCc2ccccc2)c2cccs2)cc1Cl (stereo not drawn) | 27.4 µM
53 | COc1cc(/C=C2/C(=N)N3C=CSC3=NC2=O)ccc1OCCCOc1cc(C)ccc1C | 22.4 µM
54 | Cc1ccc2nc(N(CCCN(C)C)C(=O)c3ccc(S(=O)(=O)N4CCc5ccccc5C4)cc3)sc2c1 | > 35 µM (inactive)
55 | CCOC(=O)N1C(=O)[C@@](c2ccc(Cl)cc2)(C(C)C)N1C(=O)OCC | > 35 µM (inactive)
56 | CCc1nn(-c2cc(Oc3cccc4ccccc34)nc(-c3ccccc3)n2)c(N)c1C#N | > 35 µM (inactive)
57 | Cc1nn(-c2ccccc2)c(C)c1/C=N/NC(=O)CSc1nc2ccccc2c(=O)n1-c1ccc(Br)cc1 | 36 µM
58 | Nc1c(C(=O)Nc2ccc(S(=O)(=O)N3CCCC3)cc2)sc2nc3ccc(OC(F)(F)F)cc3cc12 | 30.7 µM
59 | COc1cc(/C=C(/C#N)c2nc3ccccc3[nH]2)ccc1OCC(=O)Nc1ccccc1C(C)C | 7.53 µM
60 | COc1ccc2cc(C)c3nnc(SCC(=O)Nc4nc(-c5ccc(F)cc5)cs4)n3c2c1 | 26.2 µM
61 | O=[N+]([O-])/C=C/c1ccc2c(ccn2Cc2ccccc2)c1 | 12.6 µM
62 | CCc1nnc(NC(=O)c2nc(S(=O)(=O)Cc3ccccc3)ncc2Cl)s1 | > 35 µM (inactive)
63 | Cn1c(=NC(=O)CCl)sc2ccccc21 | > 35 µM (inactive)
64 | O=C(N=Nc1c(O)[nH]c2ccc([N+](=O)[O-])cc12)c1cc(-c2ccccc2Cl)nc2ccccc12 | > 35 µM (inactive)
65 | CC(=O)[C@]1(O)Cc2c(O)c3c(c(O)c2[C@@H](O[C@H]2C[C@H](N)[C@H](O)[C@H](C)O2)C1)C(=O)c1ccccc1C3=O | > 35 µM (inactive)
66 | COc1ccc2[nH]c3c(=O)n(/N=C/[C@H]4C(C)C=C(C)CC4C)c(=O)[nH]c3c2c1 (stereo partly drawn) | 10.1 µM

Row | Compound | AC50
67 | COc1ccc(-c2c(C#N)c(N)nc(Sc3ccc(Cl)cc3)c2C#N)cc1 | > 35 µM (inactive)
68 | CCn1c(Cl)c(C=O)s/c1=N\S(=O)(=O)c1ccccc1 | > 35 µM (inactive)
69 | CC(C)c1cccc(-c2ccc3c(c2)S(=O)(=O)c2cccc(C(=O)NC4CCCC4)c2C3=O)c1 | > 35 µM (inactive)
70 | Cc1cc(C)n(-c2nc(Nc3ccccc3C)nc(-n3nc(C)cc3C)n2)n1 | 32.1 µM
71 | NS(=O)(=O)c1ccc(N/N=C2/CCCCC2C2CCCCC2)c([N+](=O)[O-])c1 (stereo not drawn) | 33.5 µM
72 | COc1ccccc1C(=O)Nc1ccnn1C1CCN(Cc2cn(C)c3ccccc23)CC1 | > 35 µM (inactive)
73 | COc1ccc(C2C(O)C(c3c[nH]c4ccccc34)=NN2C(=O)CCl)cc1 (stereo not drawn) | 36.1 µM
74 | CCOc1ccc(NC(=S)NC(=O)/C=C/c2ccc(C)cc2)c([N+](=O)[O-])c1 | 21.7 µM
75 | CCOc1cc(C(=O)CSc2nnc(CNc3ccc(Cl)cc3)o2)ccc1NC(=O)CC | 16 µM
76 | CC1=CC(=O)C(C(C)C)=C/C1=N/OS(=O)(=O)c1ccccc1 | 22 µM
77 | CC1=NNC(=O)/C1=C\c1cn(-c2ccccc2)nc1-c1cccs1 | 14.3 µM
78 | COc1ccc(NC(=S)NC(NC(=O)/C=C/c2ccccc2)C(Cl)(Cl)Cl)cc1 (stereo not drawn) | > 35 µM (inactive)
79 | CCSc1nnc(NC(=O)c2nc(S(=O)(=O)Cc3ccc(F)cc3)ncc2Cl)s1 | > 35 µM (inactive)
80 | COc1cccc(C(=O)C(C#N)=C(SC)SC)c1 | > 35 µM (inactive)
81 | COc1cc(NC(=O)c2ccccc2F)ccc1NC(=O)c1cc2ccccc2o1 | 36.6 µM
82 | Cc1ccc(S(=O)(=O)N(C)Cc2ccc(C(=O)N/N=C/c3ccc(OC(F)F)cc3)cc2)cc1 | > 35 µM (inactive)
83 | COc1cc(C2CC(c3cccs3)=NN2C(=O)CCl)ccc1OC(F)F (stereo not drawn) | 32.9 µM
84 | COCc1cc(C)nc(SCC(=O)Nc2nc(C)cs2)c1C#N | > 35 µM (inactive)
85 | COc1ccc(C(=O)/C=C/C(=O)N(CC(=O)NC2CCCCC2)Cc2cccs2)c(O)c1 | 23.7 µM
86 | COC(=O)CSc1nc(N)c2c3c(sc2n1)C(c1ccccc1)SC(c1ccccc1)C3 (stereo not drawn) | > 35 µM (inactive)
87 | CCC(Sc1nc2cc3c(cc2c(=O)n1Cc1ccco1)OCO3)C(=O)Nc1cccc(OC)c1 (stereo not drawn) | > 35 µM (inactive)
88 | CCc1ccc(NC(=O)c2nc(S(=O)(=O)Cc3ccccc3)ncc2Cl)cc1 | > 35 µM (inactive)
